According to ChEMBL document CHEMBL3352597, “Heck products of parthenolide and melampomagnolide-B as anticancer modulators that modify cell cycle progression” (Eur J Med Chem, 2014):
The source made the active and inactive calls. No cut-off for these calls is given here.

Legend:
Assay type in all cases: functional
MDA-MB-435 = assay: Anticancer activity against human MDA-MB-435 cells
Summary of the method: (§1)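 NCI 60 human cancer cell line panel, multiple-dose testing at five concentrations (10^-4, 10^-5, 10^-6, 10^-7 and 10^-8 M). Dose-response curves plot cytotoxic effect against log10 of drug concentration for each cell line. GI50 is the molar concentration giving 50% growth inhibition; LC50 is the concentration killing 50% of cells.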

SK-MEL-2 = assay: Anticancer activity against human SK-MEL-2 cells; summary of the method: as §1
SK-MEL-28 = assay: Anticancer activity against human SK-MEL-28 cells; summary of the method: as §1
SK-MEL-5 = assay: Anticancer activity against human SK-MEL-5 cells; summary of the method: as §1
[1] = Anticancer activity against human UACC257 cells
Summary of the method: (§2)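 NCI 60 human tumour cell line screen. A single-concentration pre-screen was run at 10^-5 M. Compounds selected from it were then tested at five concentrations, 10^-4 to 10^-8 M. Dose-response curves plotted cytotoxic effect against log10 of the drug concentration for each cell line. GI50 is the molar concentration giving 50% growth inhibition, and LC50 the concentration killing 50% of cells.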

UACC-62 = assay: Anticancer activity against human UACC62 cells; summary of the method: as §2
IGROV-1 = assay: Anticancer activity against human IGROV1 cells; summary of the method: as §1
[2] = Anticancer activity against human OVCAR3 cells; summary of the method: as §1
[3] = Anticancer activity against human OVCAR4 cells; summary of the method: as §1
[4] = Anticancer activity against human OVCAR5 cells; summary of the method: as §1
[5] = Anticancer activity against human OVCAR8 cells; summary of the method: as §1
[6] = Anticancer activity against human NCI-ADR-RES cells; summary of the method: as §1
[7] = Anticancer activity against human SKOV3 cells; summary of the method: as §1
786-0 = assay: Anticancer activity against human 786-0 cells; summary of the method: as §1
A498 = assay: Anticancer activity against human A498 cells; summary of the method: as §1
ACHN = assay: Anticancer activity against human ACHN cells; summary of the method: as §1
CAKI-1 = assay: Anticancer activity against human CAKI-1 cells; summary of the method: as §1
RXF 393 = assay: Anticancer activity against human RXF393 cells; summary of the method: as §1
SN12C = assay: Anticancer activity against human SN12C cells; summary of the method: as §1
TK-10 = assay: Anticancer activity against human TK10 cells; summary of the method: as §2
[8] = Anticancer activity against human UO31 cells; summary of the method: as §2
[9] = Anticancer activity against human PC3 cells; summary of the method: as §1
DU-145 = assay: Anticancer activity against human DU145 cells after 48 hrs; details: DU-145, 48 h; summary of the method: as §1
MCF7 = assay: Anticancer activity against human MCF7 cells; summary of the method: as §1
MDA-MB-231 = assay: Anticancer activity against human MDA-MB-231 cells; summary of the method: as §1
[10] = Anticancer activity against human Hs 578T cells; summary of the method: as §1
[11] = Anticancer activity against human BT549 cells; summary of the method: as §1
T47D = assay: Anticancer activity against human T47D cells; summary of the method: as §2
MDA-MB-468 = assay: Anticancer activity against human MDA-MB-468 cells; summary of the method: as §1
[12] = read-out: LC50 (the source's name)

C/C1=C\CC[C@@]2(C)O[C@@H]2[C@H]2OC(=O)C(Cn3ccnc3I)[C@@H]2CC1 (stereo partly drawn)
GI50 (MDA-MB-435): 13.8 µM | CC50 (MDA-MB-435; [12]): 59.5 µM | GI50 (SK-MEL-2): 18.6 µM | CC50 (SK-MEL-2; [12]): 66.1 µM | GI50 (SK-MEL-28): 16.1 µM | CC50 (SK-MEL-28; [12]): 73 µM | GI50 (SK-MEL-5): 18.5 µM | LC50 (SK-MEL-5): 95.6 µM | GI50 ([1]; UACC-257): 12 µM | CC50 ([1]; UACC-257, read-out: LC50 (the source's name)): 53.9 µM | GI50 (UACC-62): inactive | LC50 (UACC-62): inactive | GI50 (IGROV-1): 20 µM | CC50 (IGROV-1; [12]): 75.6 µM | GI50 ([2]; OVCAR-3): 6.85 µM | CC50 ([2]; OVCAR-3, read-out: LC50 (the source's name)): 50.8 µM | GI50 ([3]; OVCAR-4): 13.2 µM | CC50 ([3]; OVCAR-4, read-out: LC50 (the source's name)): 60 µM | GI50 ([4]; OVCAR-5): 13.7 µM | CC50 ([4]; OVCAR-5, read-out: LC50 (the source's name)): 52.5 µM | GI50 ([5]; OVCAR-8): 16.6 µM | CC50 ([5]; OVCAR-8, read-out: LC50 (the source's name)): 59.9 µM | GI50 [6]: 31.2 µM | CC50 [6, 12]: > 100 µM | GI50 ([7]; SK-OV-3): 47.3 µM | CC50 ([7]; SK-OV-3, read-out: LC50 (the source's name)): > 100 µM | GI50 (786-0): 14.3 µM | CC50 (786-0; [12]): 53 µM | GI50 (A498): 45.2 µM | CC50 (A498; [12]): > 100 µM | GI50 (ACHN): 10.5 µM | CC50 (ACHN; [12]): 47.4 µM | GI50 (CAKI-1): 6.61 µM | CC50 (CAKI-1; [12]): 49.5 µM | GI50 (RXF 393): inactive | LC50 (RXF 393): inactive | GI50 (SN12C): 17.7 µM | CC50 (SN12C; [12]): 84.1 µM | GI50 (TK-10): inactive | LC50 (TK-10): inactive | GI50 ([8]; UO-31): 10.8 µM | CC50 ([8]; UO-31, read-out: LC50 (the source's name)): 50 µM | GI50 ([9]; PC-3): 23.1 µM | CC50 ([9]; PC-3, read-out: LC50 (the source's name)): 100 µM | GI50 (DU-145): 18.8 µM | CC50 (DU-145; [12]): 68.3 µM | GI50 (MCF7): 9.79 µM | CC50 (MCF7; [12]): > 100 µM | GI50 (MDA-MB-231): 16.4 µM | LC50 (concentration killing 50% of cells) (MDA-MB-231): 59.6 µM | GI50 [10]: 21.3 µM | CC50 [10, 12]: > 100 µM | GI50 ([11]; BT-549): 15.9 µM | CC50 ([11]; BT-549, read-out: LC50 (the source's name)): 55.3 µM | GI50 (T47D): 9.88 µM | CC50 (T47D; [12]): 54.3 µM | GI50 (MDA-MB-468): 11.1 µM | LC50 (concentration killing 50% of cells) (MDA-MB-468): 60.4 µM
